We go through 48 sequences from the EternaBench riboswitch data.

This series has as its system MS2 coat protein. Briefly: apparent Kd, MS2 coat protein; higher = weaker binding; RNA-MaP array; FMN 200 µM where present. The method, boiled down:
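Stalled E. coli RNA polymerase transcribed each design on Illumina sequencing-chip clusters. The clusters were titrated with SNAP-549-labelled MS2 coat protein, starting at 0.7 or 1.5 nM and doubling up to 3 µM, first without ligand and then with constant ligand, in 100 mM Tris-HCl pH 7.5, 80 mM KCl, 4 mM MgCl2, BSA, DTT, yeast tRNA and Tween-20. Green signal was normalised to red-channel RNA signal and to the control-cluster median Fmax. The apparent Kd is the median of filtered binding-curve fits made for each cluster.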

Setting [1] is: designed as: OFF switch for flavin mononucleotide, no ligand.
[2] abbreviates: ligand present: flavin mononucleotide, designed as: OFF switch for flavin mononucleotide.
[3] abbreviates: designed as: ON switch for flavin mononucleotide, no ligand.
Where [4] appears, read: ligand present: flavin mononucleotide, designed as: ON switch for flavin mononucleotide.

As to “GACUUGUUAGGAUAUCUUACAUUUGCAUCAUAGUUACCAUUGGAGAAGGGACAUGAGGAUCACCCAUGUUUGGU”, the “apparent Kd” value under setting [1] worked out at 0.04 µM and the “apparent Kd” value under setting [2] came to 0.0398 µM.
Turning to “GUAUCGUGAGGAUAUCAUGAUUGACUUAGUUUAUGUCAGCGUGAGAAGGCACAUGAGGAUCACCCAUGUGAUUA”, the “apparent Kd” value runs as follows: under setting [1], 0.0247 µM; under setting [2], 0.0549 µM.
Consider “GCCAUCUCAUGAGGAUAUGCUCCCGUUUCGGGAGCAGAAGGCAUGUCAUAAGACAUGAGGAUCACCCAUGUAGUUAAGAUGGCA”, for which the “apparent Kd” value reads like this: under setting [3], 0.286 µM; under setting [4], 0.0118 µM.
As for “UAGGGCUUGGGCAGAAGGGUUACAUGAGGAUCACCCAUGUACAGAAGGAGAGCCUUGGGAAAGCUCUAGGAUAUGUCUAUGGGU”, the “apparent Kd” value by setting is: under setting [1], 0.00993 µM; under setting [2], 0.00666 µM.
For the sequence “ACGGUGGUCACAGGAUAUCCGGCCCGCGUGCCUGGAGAAGGGUGACUCAGAACCACAUGAGGAUCACCCAUGUGCCUUGCCGUA”, the “apparent Kd” value worked out at 0.0921 µM under setting [3] and 0.0319 µM under setting [4].
The matching figures for “GUAGCAUAGGGAGGAUAUUCAUAUAAUAAAUAAACAUGAGGAUCACCCAUGUGGCGAAAGCCUUGGGAGAAGGCCCAAUGCUAC”: 0.866 µM and 0.0362 µM.
Consider “CUUCUGUGAGGAUAUGUUAGUUCCCAGCAAAUCGCUGGGAGACAGAAGGCACAUGAGGAUCACCCAUGUGGGCG”, for which the “apparent Kd” value under setting [1] came out at 0.0392 µM and the “apparent Kd” value under setting [2] turned out to be 0.221 µM.
“AUAUAUAUAUAGAAGGUGCCAGCGAGAGCUGCACAUGAGGAUCACCCAUGUUGUCGGUGACGACGCAAGGAUAUAUAUAUAUAU”: the “apparent Kd” value under setting [3] worked out at 0.034 µM and the “apparent Kd” value under setting [4] is 0.0154 µM.
Take “GCCUUAUCCGUCAGGAUAUACAUUUUUUUGUUGUUGUAGAAGGGACAUGAGGAUCACCCAUGUACAUUACAUUG”: the “apparent Kd” value reads like this: under setting [1], 0.0215 µM; under setting [2], 0.0251 µM.
Regarding “GGUACCAACACAGGAUAUCCUAUCCUUUGGGUAGGAGAAGGGUGAAACAUGAGGAUCACCCAUGUGGUGCCAGGGCGUGAGCCC”, the “apparent Kd” value under setting [3] was 1.23 µM and the “apparent Kd” value under setting [4] was found to be 0.206 µM.
For the sequence “CCGCUGUUAGGAUAUCUGAAGCUUCAAUGGAAGUCUUCAUUGGAGAAGGGACAUGAGGAUCACCCAUGUAGGGA”, the “apparent Kd” value reads like this: under setting [1], 0.192 µM; under setting [2], 0.253 µM.
For “AAGCGCGUAGGAUAUACAUGAGGAUCACCCAUGUGAGGAGGGAGUUGGAGGUGUGGAAGUAGAAGGACGGAGUG”, the “apparent Kd” value was determined as 0.0481 µM under setting [1] and 0.0376 µM under setting [2].
The corresponding values for “GGUAUCCGGCAGGAUAUUGUGAGAAUCUGUAAGCGAGAAGGGCCAACAUGAGGAUCACCCAUGUACCAUUGAGA” are 0.0523 µM and 0.0451 µM.
The corresponding values for “AGAUGGUGAUGUUAUCUUCGUCGGACAUGAGGAUCACCCAUGUAGGAUAUGCUACUAAAAUAGUAGCAGAAGGACAUGUAUCUU” are 0.104 µM and 1.03 µM.
The corresponding values for “AAUAACAGAGGAUAUACUGUUUUAUGUGUUUAUUGUUUUAAACAUGAGGAUCACCCAUGUAGAAGGCUGAGUAA” are 0.0389 µM and 0.039 µM.
Take “UUGCUACAUGAGGAUCACCCAUGUCAGGAUAUUGUGUAUACCGUGGAAGCUGUGUCGAUAAGAAGGGACUGUCU”: the “apparent Kd” value by setting is: under setting [1], 0.0266 µM; under setting [2], 0.0305 µM.
Take “AGAUUUGUACAUGAGGAUCACCCAUGUUAAUAGGUGUUUGUCAGAAGGCAUUAAUAGAGAUUUAAUGAGGAUAUGAAGUUACAA”: the “apparent Kd” value under setting [3] was 0.0703 µM and the “apparent Kd” value under setting [4] amounted to 0.0463 µM.
“AGCUGUGGCCGAGGAUAUCUGUUCCAUAUAACCGAAAUAUAAUCGGACAUGAGGAUCACCCAUGUAGAGAAGGCGGUCUCAGCA”: the “apparent Kd” value by setting is: under setting [1], 0.0227 µM; under setting [2], 0.0248 µM.
Take “AAGGAAACCACAGGAUAUGGCUAGCAUAGCUAGCCAGAAGGGUGGUCGAAACCAUGUAAAUACAUGAGGAUCACCCAUGUGUCC”: the “apparent Kd” value reads like this: under setting [3], 0.189 µM; under setting [4], 0.271 µM.
“AAGGUAUACUGAGGAUAUCCGUGGGUAUAUGGGUCUAGGAACAUGAGGAUCACCCAUGUUCCCUAGGAGAAGGCAGGACAUUAA”: the “apparent Kd” value reads like this: under setting [1], 0.025 µM; under setting [2], 0.0336 µM.
The corresponding values for “UUACUAUUGCAGAAGGCUAAAUAAUAUAUAAAUGGAGGAUAUGCAACAUGAGGAUCACCCAUGUUUCACCCAUAUGAGGAUCAC” are 0.0077 µM and 0.00914 µM.
As to “UCACGGUAUGUAGGAUAUGCAUAGCAUUGCUAUGCAGAAGGACAUGAGGAUCACCCAUGUAUGUAUUCCAUACUAAUCCCGUGA”, the “apparent Kd” value was 0.00565 µM under setting [1] and 0.00556 µM under setting [2].
As to “GUAGCAUACCGAGGAUAUUCAGGGCGUGGAUAUACAUGAGGAUCACCCAUGUGGCGGAAGCCUAGGGAGAAGGCGGGCUGCUAC”, the “apparent Kd” value is, setting by setting: under setting [3], 0.0215 µM; under setting [4], 0.0163 µM.
Regarding “UUAUAUAAUGUGAGGAUAUGCUGGUCGAGAGAUCAGCAGAAGGCACAUGAGGAUCACCCAUGUAGUAAAUUUUA”, the “apparent Kd” value by setting is: under setting [1], 0.0225 µM; under setting [2], 0.0259 µM.
Turning to “CGGUCGAUAUCAGGAUAUCGUUUAAUUACAUGAGGAUCACCCAUGUUGACAAGGAAUAUAACUUGCGAGAAGGGAUUACGAUCG”, the “apparent Kd” value was determined as 0.00933 µM under setting [3] and 0.00647 µM under setting [4].
Regarding “CUCGUGUAAGGAUAUACGAGUCACGGAAAUAAACCGUGAAGGUAGAAGGUACAUGAGGAUCACCCAUGUAAAAC”, the “apparent Kd” value by setting is: under setting [1], 0.04 µM; under setting [2], 0.347 µM.
The matching figures for “AUAAUGCGAGGAUAUACAUGAGGAUCACCCAUGUAAUUCCAUCGGAGAGCCACAUUUCGUAGAAGGUGCAUUUA”: 0.0154 µM and 0.0154 µM.
“AAUAACAGAGGAUAUGCAAAAAUAAGCGGAAACGCAAGAAAACAUGAGGAUCACCCAUGUAGAAGGCUGGAUAA”: the “apparent Kd” value was determined as 0.0236 µM under setting [1] and 0.0176 µM under setting [2].
In the case of “GCAACGCCUGACAUGAGGAUCACCCAUGUUAGAUUGUUAUGUCAGGAUAUUGUCUCGAAACGAGAUGAGAAGGGAUAUGUUGCU”, the “apparent Kd” value under setting [3] came to 0.997 µM and the “apparent Kd” value under setting [4] amounted to 0.0612 µM.
Turning to “AUUUUGUCAGGAUAUGAUUAGUAGGACGAGAGUGCUACUACUUAGAAGGGACAUGAGGAUCACCCAUGUAUUCC”, the “apparent Kd” value is, setting by setting: under setting [1], 0.0178 µM; under setting [2], 0.0222 µM.
Take “UUGGACGUCGUAGGAUAUGUAGGAUAUUCCUACAUGAGGAUCACCCAUGUUGACAUGGAAGAAGGUCAGAAGGACGAUGUCCAU”: the “apparent Kd” value reads like this: under setting [3], 0.344 µM; under setting [4], 0.559 µM.
The corresponding values for “UCGUACAUUCGAGGAUAUCGGUGAUAAAUAAUACGAGAAGGCGAUUGUGGGAAUAACGCCUUAGACAUGAGGAUCACCCAUGUA” are 0.0724 µM and 0.0626 µM.
With “UUUAAUCGAAACAUGAGGAUCACCCAUGUGUUGUAAUUAACAUAGGAUAUUUGUAUACUUUUGUAAGAGAAGGAUGAUAAUACU”, the “apparent Kd” value runs as follows: under setting [3], 0.0224 µM; under setting [4], 0.0158 µM.
Turning to “GCUGCGCGAGGAUAUGCGGUUCGCGCUGUGGCCCGUGGCGCACAUGAGGAUCACCCAUGUAGAAGGCGUGCGGG”, the “apparent Kd” value came out at 0.0123 µM under setting [1] and 0.0131 µM under setting [2].
In the case of “UGUCGGAGCAGAGGAUAUUACAUGAGGAUCACCCAUGUAUGAACCAAUAGCUGGAAACAGCAAUGUAAGAAGGCUGCUCCGGCA”, the “apparent Kd” value under setting [1] is 0.0118 µM and the “apparent Kd” value under setting [2] worked out at 0.186 µM.
On to “GAUAUAGAGCAGGAUAUCUUAGAUAUGUAAUAAAGAGAAGGGCUCACAUGAGGAUCACCCAUGUGGUCCUAGAU”, for which the “apparent Kd” value under setting [1] was 0.0185 µM and the “apparent Kd” value under setting [2] was 0.113 µM.
Regarding “GUGGCAUACCGAGGAUAUUCAUAUAAUAAAUAAACAUGAGGAUCACCCAUGUGGCGAAAGCCUUGGGAGAAGGCGGAAUGCUAC”, the “apparent Kd” value under setting [3] worked out at 0.574 µM and the “apparent Kd” value under setting [4] is 0.0382 µM.
“GAGAAUACACUCGUCUCCGCUCAACCAGAAGGGCAUGAUAAUAUUACAUGAGGAUCACCCAUGUUGCAGGAUAUGGUGAGCCUC”: the “apparent Kd” value runs as follows: under setting [3], 0.141 µM; under setting [4], 0.0589 µM.
Take “GGCGGUAAUGAGAAGGGUCACAUGAGGAUCACCCAUGUGCUCUUCGCCGUGACAGGAUAUCAUUGCCGUCAGGUUAGAUUUUUG”: the “apparent Kd” value amounted to 0.00799 µM under setting [1] and 0.0254 µM under setting [2].
Take “AAGAAUAGAAAGAUUAAUAUGAAUACAUGAGGAUCACCCAUGUAGGAUAUCGACGUCAAUGACGUCGAGAAGGACAAAAUAAAU”: the “apparent Kd” value under setting [1] was determined as 0.00944 µM and the “apparent Kd” value under setting [2] came out at 0.00955 µM.
Consider “CCGGAUAUGCAGGAUAUCGAAUCGGAAACGAUUCGAGAAGGGUAUACAUGAGGAUCACCCAUGUGUCCUACCGG”, for which the “apparent Kd” value is 0.0249 µM under setting [1] and 0.0316 µM under setting [2].
The matching figures for “UAAUUAAUAAGAUCAAUUAAUUAACAUGAGGAUCACCCAUGUGAGGAUAUCAGCUCGAUUAGAGCUGAGAAGGCACAAUAAUUA”: 0.0432 µM and 0.102 µM.
Take “UUAUUAUAUGUAGGAUAUGCAUAUAAUUAUUGUGCAGAAGGACAUGAGGAUCACCCAUGUAUAUUAUUAUUAUAUAUUAUAUAU”: the “apparent Kd” value reads like this: under setting [1], 0.0249 µM; under setting [2], 0.0143 µM.
For the sequence “AAGAAAGAGCGAGGAUAUGCGAUAAAAUAAUAAGCAGAAGGUGCAUAACAUGAGGAUCACCCAUGUUGUUGUCAUGUCAAGAUU”, the “apparent Kd” value is, setting by setting: under setting [1], 0.0142 µM; under setting [2], 0.0182 µM.
The matching figures for “CCCGCGAUGUCAGGAUAUAGUCGGAGGUUCAGACUAGAAGGGACAUGAGGAUCACCCAUGUGCGUGAAAAUUUAAAACCUAGGU”: 0.0515 µM and 0.191 µM.
The corresponding values for “CCCGGGUUAGGAUAUUUGGGCCCGGGCGAACGCCCGGGCCCGGAGAAGGGACAUGAGGAUCACCCAUGUCCGGG” are 0.0212 µM and 0.0192 µM.
The matching figures for “GAUUAGUGAGGAUAUGGUAAAGAUAAGAUGAUGAAAGAACUCCAGAAGGCACAUGAGGAUCACCCAUGUAGUAU”: 0.0174 µM and 0.0216 µM.
On to “AAACAUGUCCGAGGAUAUCUGGAAACAUUUUCAAGAGAAGGCGGACAUGAGGAUCACCCAUGUCUCUCCUCAUCAAAUCCAAGC”, for which the “apparent Kd” value is 0.0082 µM under setting [1] and 0.0449 µM under setting [2].
